Several values for one entry are separate records, joined by “and”; a condition that tells them apart may be missing. Identical values can stand only once.
Experiments:
Fibroblast = assay: Multiplex assay against human fibroblast; assay type: toxicity, cell-based; details: number of replicates 2
Outline: (§1)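 Cells were classed with CellPathfinder machine-learning gating, first as Hoechst high-intensity objects or normal cells, then (normal cells) as healthy, pyknosed or fragmented nuclei, and finally (pyknosed cells) as mitotic or apoptotic. Staining of live cells at seeding used Hoechst33342, BioTracker Green Microtubule Cytoskeleton Dye, MitoTracker Red and Annexin V Alexa Fluor 680, with imaging on a CQ1 microscope at 37°C and 5% CO2 after compound addition. Tubulin, mitochondrial-mass and membrane-permeability phenotypes are per cents of healthy-nucleus cells.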

HEK-293T = assay: Multiplex assay against HEK293T; assay type: toxicity, cell-based; details: human, number of replicates 2; outline: as §1
[1] = 12 h, 1 µM, compound concentration 1 uM
[2] = 12 h, 10 µM, compound concentration 10 uM
[3] = 24 h, 1 µM, compound concentration 1 uM
[4] = 24 h, 10 µM, compound concentration 10 uM
[5] = 48 h, 1 µM, compound concentration 1 uM
[6] = 48 h, 10 µM, compound concentration 10 uM

Cc1cc(-c2cnc(N)c3c(-c4ccc5scnc5c4)csc23)n(C)n1
Population Apoptotic (%) (Fibroblast; [1]): 48% and 40%
Population Fragmented Nuclei (%) (Fibroblast; [1]): 9% and 10%
Population Healthy Nuclei (%) (Fibroblast; [1]): 77% and 62%
Population Hoechst High Intensity Objects (%) (Fibroblast; [1]): 0%
Population Membrane Permeable-Phenotype (%) (Fibroblast; [1]): 4% and 10%
Population Mitochondria Different-Phenotype (%) (Fibroblast; [1]): 0% and 2%
Population Mitotic Cells (%) (Fibroblast; [1]): 51% and 60%
Population Normal (%) (Fibroblast; [1]): 100%
Population Pyknosed Nuclei (%) (Fibroblast; [1]): 12% and 26%
Population Tubulin-Different-Phenotype (%) (Fibroblast; [1]): 14% and 15%
Total Cell Count (Fibroblast; [1]): 224 and 187
Population Apoptotic (%) (Fibroblast; [2]): 66% and 51%
Population Fragmented Nuclei (%) (Fibroblast; [2]): 23%
Population Healthy Nuclei (%) (Fibroblast; [2]): 61% and 62%
Population Hoechst High Intensity Objects (%) (Fibroblast; [2]): 0%
Population Membrane Permeable-Phenotype (%) (Fibroblast; [2]): 12% and 20%
Population Mitochondria Different-Phenotype (%) (Fibroblast; [2]): 2% and 0%
Population Mitotic Cells (%) (Fibroblast; [2]): 33% and 48%
Population Normal (%) (Fibroblast; [2]): 99% and 100%
Population Pyknosed Nuclei (%) (Fibroblast; [2]): 15% and 14%
Population Tubulin-Different-Phenotype (%) (Fibroblast; [2]): 76% and 56%
Total Cell Count (Fibroblast; [2]): 240 and 224
Population Apoptotic (%) (Fibroblast; [3]): 50% and 60%
Population Fragmented Nuclei (%) (Fibroblast; [3]): 13% and 10%
Population Healthy Nuclei (%) (Fibroblast; [3]): 75% and 64%
Population Hoechst High Intensity Objects (%) (Fibroblast; [3]): 0%
Population Membrane Permeable-Phenotype (%) (Fibroblast; [3]): 1% and 6%
Population Mitochondria Different-Phenotype (%) (Fibroblast; [3]): 0% and 3%
Population Mitotic Cells (%) (Fibroblast; [3]): 50% and 39%
Population Normal (%) (Fibroblast; [3]): 100%
Population Pyknosed Nuclei (%) (Fibroblast; [3]): 11% and 25%
Population Tubulin-Different-Phenotype (%) (Fibroblast; [3]): 10% and 13%
Total Cell Count (Fibroblast; [3]): 253 and 187
Population Apoptotic (%) (Fibroblast; [4]): 68% and 59%
Population Fragmented Nuclei (%) (Fibroblast; [4]): 27%
Population Healthy Nuclei (%) (Fibroblast; [4]): 62% and 60%
Population Hoechst High Intensity Objects (%) (Fibroblast; [4]): 0%
Population Membrane Permeable-Phenotype (%) (Fibroblast; [4]): 10% and 15%
Population Mitochondria Different-Phenotype (%) (Fibroblast; [4]): 1%
Population Mitotic Cells (%) (Fibroblast; [4]): 32% and 40%
Population Normal (%) (Fibroblast; [4]): 100%
Population Pyknosed Nuclei (%) (Fibroblast; [4]): 9% and 12%
Population Tubulin-Different-Phenotype (%) (Fibroblast; [4]): 74% and 46%
Total Cell Count (Fibroblast; [4]): 254 and 259
Population Apoptotic (%) (Fibroblast; [5]): 71% and 61%
Population Fragmented Nuclei (%) (Fibroblast; [5]): 10% and 14%
Population Healthy Nuclei (%) (Fibroblast; [5]): 83% and 67%
Population Hoechst High Intensity Objects (%) (Fibroblast; [5]): 0%
Population Membrane Permeable-Phenotype (%) (Fibroblast; [5]): 4% and 9%
Population Mitochondria Different-Phenotype (%) (Fibroblast; [5]): 1% and 3%
Population Mitotic Cells (%) (Fibroblast; [5]): 28% and 38%
Population Normal (%) (Fibroblast; [5]): 100%
Population Pyknosed Nuclei (%) (Fibroblast; [5]): 6% and 17%
Population Tubulin-Different-Phenotype (%) (Fibroblast; [5]): 8% and 13%
Total Cell Count (Fibroblast; [5]): 221 and 189
Population Apoptotic (%) (Fibroblast; [6]): 66% and 72%
Population Fragmented Nuclei (%) (Fibroblast; [6]): 31% and 29%
Population Healthy Nuclei (%) (Fibroblast; [6]): 59% and 61%
Population Hoechst High Intensity Objects (%) (Fibroblast; [6]): 0%
Population Membrane Permeable-Phenotype (%) (Fibroblast; [6]): 6% and 9%
Population Mitochondria Different-Phenotype (%) (Fibroblast; [6]): 1%
Population Mitotic Cells (%) (Fibroblast; [6]): 33% and 27%
Population Normal (%) (Fibroblast; [6]): 100%
Population Pyknosed Nuclei (%) (Fibroblast; [6]): 9% and 8%
Population Tubulin-Different-Phenotype (%) (Fibroblast; [6]): 71% and 54%
Total Cell Count (Fibroblast; [6]): 257 and 251
Population Apoptotic (%) (HEK-293T; [1]): 53% and 52%
Population Fragmented Nuclei (%) (HEK-293T; [1]): 5% and 2%
Population Healthy Nuclei (%) (HEK-293T; [1]): 81% and 85%
Population Hoechst High Intensity Objects (%) (HEK-293T; [1]): 7% and 6%
Population Membrane Permeable-Phenotype (%) (HEK-293T; [1]): 3% and 1%
Population Mitochondria Different-Phenotype (%) (HEK-293T; [1]): 21% and 11%
Population Mitotic Cells (%) (HEK-293T; [1]): 46% and 47%
Population Normal (%) (HEK-293T; [1]): 92% and 93%
Population Pyknosed Nuclei (%) (HEK-293T; [1]): 13% and 11%
Population Tubulin-Different-Phenotype (%) (HEK-293T; [1]): 61% and 56%
Total Cell Count (HEK-293T; [1]): 648 and 641
Population Apoptotic (%) (HEK-293T; [2]): 45% and 68%
Population Fragmented Nuclei (%) (HEK-293T; [2]): 4% and 3%
Population Healthy Nuclei (%) (HEK-293T; [2]): 77% and 84%
Population Hoechst High Intensity Objects (%) (HEK-293T; [2]): 17% and 13%
Population Membrane Permeable-Phenotype (%) (HEK-293T; [2]): 4% and 2%
Population Mitochondria Different-Phenotype (%) (HEK-293T; [2]): 59% and 57%
Population Mitotic Cells (%) (HEK-293T; [2]): 54% and 31%
Population Normal (%) (HEK-293T; [2]): 82% and 86%
Population Pyknosed Nuclei (%) (HEK-293T; [2]): 17% and 12%
Population Tubulin-Different-Phenotype (%) (HEK-293T; [2]): 92% and 91%
Total Cell Count (HEK-293T; [2]): 429 and 378
Population Apoptotic (%) (HEK-293T; [3]): 49% and 53%
Population Fragmented Nuclei (%) (HEK-293T; [3]): 7% and 6%
Population Healthy Nuclei (%) (HEK-293T; [3]): 85% and 86%
Population Hoechst High Intensity Objects (%) (HEK-293T; [3]): 8% and 9%
Population Membrane Permeable-Phenotype (%) (HEK-293T; [3]): 3% and 1%
Population Mitochondria Different-Phenotype (%) (HEK-293T; [3]): 10% and 4%
Population Mitotic Cells (%) (HEK-293T; [3]): 50% and 46%

— ChEMBL document CHEMBL5303300, “EUbOPEN Chemogenomics Library - Multiplex” (2023)
